Experimental findings from ChEMBL document CHEMBL4043172, “Constructing novel dihydrofuran and dihydroisoxazole analogues of isocombretastatin-4 as tubulin polymerization inhibitors through [3+2] reactions” (Bioorg Med Chem, 2017) are described below.

Assay [1] relates to PC-3. Kind of assay: Cytotoxicity against human PC3 cells assessed as reduction in cell viability incubated for 48 hrs by SRB assay. In kind it is functional, cell-based. To be noted: PC-3, 48 h. In short, it runs like this:
(§1)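 SRB colorimetric antiproliferative assay. Cells were grown in RPMI-1640 with 10% heat-inactivated FBS and penicillin/streptomycin at 37 °C and 5% CO2, and compound-exposed for 48 h. IC50 is the concentration causing 50% inhibition of cell viability, given as mean ± SD of three determinations.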
(In general: The SRB assay estimates cell density from bound dye.)

The test system of assay [2] is PC-3. Kind of assay: Cell cycle arrest in human PC3 cells assessed as accumulation at S phase at 1 uM incubated for 24 hrs by propidium iodide staining based FACS assay (reference value: 23.5%). The class given is functional. The method, boiled down:
(§2)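 PC-3 cells in RPMI-1640 with 10% FBS at 37 °C and 5% CO2. Cells were plated at 1.0×10^5 cells/mL and pre-incubated 24 h, then treated. They were collected by centrifugation, fixed in 70% ethanol overnight at 4 °C, resuspended in PBS with RNase A and propidium iodide, and analysed by flow cytometry for phase distribution against untreated control.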
Background: Flow cytometry measures light scatter and fluorescence of single cells or particles in a stream.

The test system of assay [3] is PC-3. Kind of assay: Cell cycle arrest in human PC3 cells assessed as accumulation at S phase at 0.5 uM incubated for 24 hrs by propidium iodide staining based FACS assay (reference value: 23.5%). In kind it is functional. In short, it runs like this: as §2
For assay [4], the species on record is Sus scrofa. Kind of assay: (§3) Inhibition of porcine brain tubulin polymerization incubated for 80 mins by fluorescence based spectrophotometry. The method, boiled down:
(§4)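 Cell-free fluorescence kit assay. Tubulin (10 mg/mL) in buffer 1 with tubulin glycerol buffer and GTP (100 mM stock) was exposed to compound or DMSO for 80 min at 37 °C. Fluorescence (ex 360 nm, em 460 nm) was read each minute. IC50 was derived from five concentrations: 3, 5, 10, 20 and 40 μM.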

A short description of assay [5]: as §3. Also on record: species or system Sus scrofa. In short, it runs like this: as §4
In assay [6] the test system is PC-3. As to the kind of experiment: Cell cycle arrest in human PC3 cells assessed as accumulation at G0/G1 phase at 1 uM incubated for 24 hrs by propidium iodide staining based FACS assay (reference value: 62.5%). The class given is functional. The method, boiled down:
as §2

The species named for assay [7] is Homo sapiens. As to the kind of experiment: Inhibition of tubulin polymerization in human PC3 cells assessed as disruption of microtubule network at 0.02 uM incubated for 48 hrs by immunohistochemistry. The class given is cell-based. To be noted: 1 uM, in the assay text read “at 1 uM” for “at 0.02 uM”. The method, boiled down: (§5)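 PC-3 cells were treated for 48 h, then fixed with 4% paraformaldehyde for 30 min and permeabilized with 0.1% Triton X-100 at 4 °C in the dark for 30 min. After blocking in PBS with 5% BSA, cells took anti-α-tubulin (1:500) overnight at 4 °C, then TRITC goat anti-rabbit IgG (1:500) for 1 h at RT. Nuclei were DAPI-stained and imaged by fluorescence microscopy at 20×.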

For assay [8], the system named is PC-3. As to the kind of experiment: Cell cycle arrest in human PC3 cells assessed as accumulation at G0/G1 phase at 0.5 uM incubated for 24 hrs by propidium iodide staining based FACS assay (reference value: 62.5%). In kind it is functional. In short, it runs like this:
as §2

The species entered for assay [9] is Homo sapiens. As to the kind of experiment: Inhibition of tubulin polymerization in human PC3 cells assessed as disruption of microtubule network at 1 uM incubated for 48 hrs by immunohistochemistry. The class given is cell-based. In short, it runs like this: as §5
The test system of assay [10] is HeLa. Kind of assay: Cytotoxicity against human HeLa cells assessed as reduction in cell viability incubated for 48 hrs by SRB assay. The class given is functional, cell-based. In short, it runs like this: as §1
For assay [11], the system named is PC-3. Kind of assay: Cell cycle arrest in human PC3 cells assessed as accumulation at G2/M phase at 0.5 uM incubated for 24 hrs by propidium iodide staining based FACS assay (reference value: 14%). In kind it is functional. The method, boiled down:
as §2

Assay [12] concerns PC-3. Kind of assay: Cell cycle arrest in human PC3 cells assessed as accumulation at G2/M phase at 1 uM incubated for 24 hrs by propidium iodide staining based FACS assay (reference value: 14%). In kind it is functional. The method, boiled down: as §2

Broadly, the IC50 is the concentration at which inhibition is half-maximal.

Each structure is given as a SMILES string. Active and inactive are the calls of the source. The calls are words filed in the database; no cut-off is given here.

Regarding `COc1ccc(C2(c3cc(OC)c(OC)c(OC)c3)CC(c3ccc(Cl)cc3)=NO2)cc1O` (configuration not stated), the IC50 was 0.47 µM in assay [1], 30.7 µM in assay [5] and 3.29 µM in [10]. In addition, the Activity in assay [2] is reported as 8.8%; in assay [3], 13.3%; in assay [6] it was 6.7%; in assay [8], 23.2%; in assay [11], 63.5%; in assay [12] it was 84.5%. Also, the inhibition result in [4] is “Dose-dependent effect”. The inhibition entry in assay [7] and in [9] was “Active” throughout.
